In publication PMC5901702 (Journal of biomolecular screening, 2012):

Tests used:
rat IDE [1] = target: T1, rat IDE (Rattus norvegicus, UniProt P35559); test: Native PAGE mobility shift of rat IDE; assay type: binding; details: ATP 3 mM
T1 sequence (P35559 1-1019): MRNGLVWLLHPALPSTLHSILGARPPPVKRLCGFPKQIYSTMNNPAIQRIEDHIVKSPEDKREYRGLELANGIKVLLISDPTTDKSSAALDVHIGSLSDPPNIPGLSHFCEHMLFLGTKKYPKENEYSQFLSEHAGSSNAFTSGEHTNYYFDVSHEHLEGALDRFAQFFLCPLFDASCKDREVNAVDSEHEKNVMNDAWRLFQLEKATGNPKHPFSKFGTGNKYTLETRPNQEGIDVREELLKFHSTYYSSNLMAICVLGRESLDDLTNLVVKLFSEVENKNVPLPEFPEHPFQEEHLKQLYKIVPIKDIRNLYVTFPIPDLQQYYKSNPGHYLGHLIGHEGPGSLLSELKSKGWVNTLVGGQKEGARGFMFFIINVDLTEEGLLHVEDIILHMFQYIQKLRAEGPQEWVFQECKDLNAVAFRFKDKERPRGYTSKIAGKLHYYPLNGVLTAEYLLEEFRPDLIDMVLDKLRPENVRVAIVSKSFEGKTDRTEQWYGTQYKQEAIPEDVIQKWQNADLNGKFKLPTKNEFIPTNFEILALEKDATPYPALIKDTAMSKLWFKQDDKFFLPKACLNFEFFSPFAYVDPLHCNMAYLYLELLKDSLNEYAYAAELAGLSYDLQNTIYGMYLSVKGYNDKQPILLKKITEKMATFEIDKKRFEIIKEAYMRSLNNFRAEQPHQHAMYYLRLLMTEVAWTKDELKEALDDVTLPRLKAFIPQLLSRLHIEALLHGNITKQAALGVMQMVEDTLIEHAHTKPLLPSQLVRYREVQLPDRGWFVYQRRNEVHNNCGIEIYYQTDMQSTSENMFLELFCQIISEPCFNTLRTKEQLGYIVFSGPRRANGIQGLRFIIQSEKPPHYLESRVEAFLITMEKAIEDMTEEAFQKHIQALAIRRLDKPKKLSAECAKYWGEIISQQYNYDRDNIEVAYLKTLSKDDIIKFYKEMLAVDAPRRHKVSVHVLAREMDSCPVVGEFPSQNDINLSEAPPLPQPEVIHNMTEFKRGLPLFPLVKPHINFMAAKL
In short: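 Rat IDE was preincubated 60 min at 37 °C with compound (100 µM) or ATP (3 mM). It was mixed 1:1 with 2× native sample buffer (0.6 M Tris-HCl pH 6.8, 20% glycerol, bromophenol blue), run on 10% native PAGE at 4 °C and silver-stained.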

rat IDE [2] = target: T1, rat IDE; test: ATP effect on rat IDE activity and activators; assay type: biochemical
In short: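 Rat IDE (87.7 nM) with 50 µM a-factor–based internally quenched fluorogenic substrate in 50 mM Tris pH 7.5 containing BSA and 1 mM ATP. Compounds were used at optimal levels taken from Tris/BSA dose-response curves. ATP titration (0–10 mM) was also run in 0.1 M KPi pH 7.6 or Tris/BSA. Activity is % of water- or DMSO-treated control, n = 4.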

rat IDE [3] = target: T1, rat IDE; test: Dose-response of rat IDE activation; assay type: biochemical; details: rat IDE activation, a-factor–based substrate
In short: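 Rat IDE (10 µg/mL) in 0.1 M KPi pH 7.6 was preincubated 10 min at 37 °C with activator (up to 1 mM), then mixed 1:1 with a-factor–based fluorogenic substrate (50 µM final). Fluorescence (320 ex) was read over 60 min and rate taken from the 15–30 min window. Baseline was subtracted and rates normalized to trypsin/pronase E full digestion. AC50 came from best-fit curves, or [Max]50 where the curve was not sigmoidal.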

| native PAGE mobility shift of IDE (rat IDE [1]) | ATP-dependent activation of IDE (rat IDE [2]; KPi buffer, assay conditions used for HTS) | maximum activating concentration (rat IDE [2]; Tris/BSA buffering system) | dose-response profile (rat IDE [3]) | SMILES |
| --- | --- | --- | --- | --- |
| did not observe a mobility shift | not observed | approximately 1 mM | – | Nc1ncnc2c1ncn2[C@@H]1O[C@H](COP(=O)(O)OP(=O)(O)OP(=O)(O)O)[C@@H](O)[C@H]1O [ATP, adenosine triphosphate, reference compound] |
| – | – | – | hormetic response | Cc1ccc(C(=O)Nc2ccc(S(=O)(=O)O)c3cc(S(=O)(=O)O)cc(S(=O)(=O)O)c23)cc1NC(=O)c1cccc(NC(=O)Nc2cccc(C(=O)Nc3cc(C(=O)Nc4ccc(S(=O)(=O)O)c5cc(S(=O)(=O)O)cc(S(=O)(=O)O)c45)ccc3C)c2)c1 [suramin, reference compound] |
